Measured values: ChEMBL document CHEMBL3739303, “Targeting the Src Homology 2 (SH2) Domain of Signal Transducer and Activator of Transcription 6 (STAT6) with Cell-Permeable, Phosphatase-Stable Phosphopeptide Mimics Potently Inhibits Tyr641 Phosphorylation and Transcriptional Activity” (J Med Chem, 2015)
Peptide text beside a SMILES is read from it.

Biological target: T1, Signal transducer and activator of transcription 6 (Homo sapiens, UniProt P42226)
T1 sequence (P42226 whole entry): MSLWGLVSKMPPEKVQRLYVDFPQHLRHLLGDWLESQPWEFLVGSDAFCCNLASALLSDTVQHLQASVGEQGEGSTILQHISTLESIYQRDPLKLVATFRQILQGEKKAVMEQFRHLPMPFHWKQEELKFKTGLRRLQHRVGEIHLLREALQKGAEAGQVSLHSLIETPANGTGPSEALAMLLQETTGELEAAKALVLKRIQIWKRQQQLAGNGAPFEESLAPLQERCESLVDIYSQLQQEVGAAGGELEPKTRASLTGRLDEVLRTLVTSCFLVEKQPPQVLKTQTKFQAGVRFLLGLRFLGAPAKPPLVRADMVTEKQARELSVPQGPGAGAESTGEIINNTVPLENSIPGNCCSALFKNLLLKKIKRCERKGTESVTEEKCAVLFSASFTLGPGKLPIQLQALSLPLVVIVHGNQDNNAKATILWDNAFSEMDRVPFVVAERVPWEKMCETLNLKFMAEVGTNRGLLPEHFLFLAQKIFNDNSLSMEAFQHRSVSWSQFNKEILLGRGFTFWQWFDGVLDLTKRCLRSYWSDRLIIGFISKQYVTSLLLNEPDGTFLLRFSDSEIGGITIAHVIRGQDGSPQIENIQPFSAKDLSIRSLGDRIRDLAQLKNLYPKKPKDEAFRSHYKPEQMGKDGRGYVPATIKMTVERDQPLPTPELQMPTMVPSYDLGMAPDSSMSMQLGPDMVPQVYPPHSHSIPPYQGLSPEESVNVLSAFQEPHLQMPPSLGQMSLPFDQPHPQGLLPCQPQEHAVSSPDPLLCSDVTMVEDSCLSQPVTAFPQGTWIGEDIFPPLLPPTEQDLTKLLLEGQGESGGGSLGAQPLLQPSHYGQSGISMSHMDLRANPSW
Assay: Inhibition of STAT6 (unknown origin) expressed in Escherichia coli using FAM-Ala-pTyr-Lys-ProPhe-Gln-Asp-Leu-Ile-NH2 as substrate by fluorescence polarization assay
How it was run: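 His6-tagged STAT6 construct (coiled-coil, DNA-binding, linker and SH2 domains), purified by nickel IMAC; competitive FP binding. STAT6 at 480 nM mixed with 20 nM FAM-labelled phosphopeptide probe, then equal volume of serially diluted peptides (from 200 μM) added. Buffer: 50 mM NaCl, 10 mM Hepes, 1 mM Na4EDTA, 2 mM DTT, 1% NP-40. mP plotted against log concentration; IC50 by nonlinear regression; triplicate, three probe preparations; mean ± SD.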

Compared with C/C(=C\C(=O)N[C@H](C(=O)N(C)CC(=O)N(C)c1ccccc1)C(C)(C)C)c1ccc(OP(=O)(O)O)cc1, C/C(=C\C(=O)N[C@H](C(=O)N(C)[C@@H](C)C(=O)N(C)c1ccccc1)C(C)(C)C)c1ccc(OP(=O)(O)O)cc1 is 1.8-fold higher in IC50: 270 nM for the first, 480 nM for the second.

Compared with C/C(=C\C(=O)N[C@H](C(=O)N1CCCC1CCCCc1ccccc1)C(C)(C)C)c1ccc(OP(=O)(O)O)cc1 (stereo partly drawn), C/C(=C\C(=O)N[C@H](C(=O)N1CCCC1/C=C/CCc1ccccc1)C(C)(C)C)c1ccc(OP(=O)(O)O)cc1 (stereo partly drawn) is 2-fold lower in IC50: 1070 nM for the first, 540 nM for the second.

C/C(=C\C(=O)N[C@H](C(=O)N1CCC[C@H]1C(=O)NCCc1ccccc1)C(C)(C)C)c1ccc(OP(=O)(O)O)cc1 and C/C(=C\C(=O)N[C@H](C(=O)N1CCC[C@H]1C(=O)NCc1ccccc1)C(C)(C)C)c1ccc(OP(=O)(O)O)cc1 are within 1.5-fold of each other in IC50: 250 nM for the first, 340 nM for the second.

NCCCC[C@H](NC(=O)/C=C/c1ccc(OP(=O)(O)O)cc1)C(=O)N1CCC[C@H]1C(=O)N[C@@H](Cc1ccccc1)C(N)=O and NCCCC[C@H](NC(=O)[C@H](Cc1ccc(OP(=O)(O)O)cc1)NC(=O)/C=C/c1ccccc1)C(=O)N1CCC[C@H]1C(=O)N[C@@H](Cc1ccccc1)C(N)=O (HELM PEPTIDE1{[O=C(/C=C/c1ccccc1)[*:2]].[O=C([C@H](Cc1ccc(OP(=O)(O)O)cc1)N[*:1])[*:2]].K.P.F.[am]}$$$$V2.0) are within 1.5-fold of each other in IC50: 8600 nM for the first, 6600 nM for the second.

CC[C@H](C)[C@H](NC(=O)[C@H](CC(C)C)NC(=O)[C@H](CC(=O)O)NC(=O)[C@H](CCC(N)=O)NC(=O)[C@H](Cc1ccccc1)NC(=O)[C@@H]1CCCN1C(=O)[C@H](CCCCN)NC(=O)[C@H](Cc1ccc(OP(=O)(O)O)cc1)NC(C)=O)C(N)=O (HELM PEPTIDE1{[ac].[O=C([C@H](Cc1ccc(OP(=O)(O)O)cc1)N[*:1])[*:2]].K.P.F.Q.D.L.I.[am]}$$$$V2.0) and CC(=O)N[C@@H](Cc1ccc(OP(=O)(O)O)cc1)C(=O)N[C@@H](CCCCN)C(=O)N1CCC[C@H]1C(=O)N[C@@H](Cc1ccccc1)C(=O)N[C@@H](CCC(N)=O)C(=O)N[C@@H](CC(=O)O)C(=O)N[C@@H](CC(C)C)C(N)=O (HELM PEPTIDE1{[ac].[O=C([C@H](Cc1ccc(OP(=O)(O)O)cc1)N[*:1])[*:2]].K.P.F.Q.D.L.[am]}$$$$V2.0) are within 1.5-fold of each other in IC50: 1800 nM for the first, 2400 nM for the second.

Compared with C/C(=C\C(=O)N[C@H](C(=O)N1CCCC1CN(C)c1ccccc1)C(C)(C)C)c1ccc(OP(=O)(O)O)cc1 (stereo partly drawn), C/C(=C\C(=O)N[C@H](C(=O)N1CCC[C@H]1C(=O)N(C)c1ccccc1)C(C)(C)C)c1ccc(OP(=O)(O)O)cc1 is 3.4-fold lower in IC50: 410 nM for the first, 120 nM for the second. The second is the more potent here.

CC(=O)N[C@@H](Cc1ccc(OP(=O)(O)O)cc1)C(=O)N[C@@H](CCCCN)C(=O)N1CCC[C@H]1C(N)=O (HELM PEPTIDE1{[ac].[O=C([C@H](Cc1ccc(OP(=O)(O)O)cc1)N[*:1])[*:2]].K.P.[am]}$$$$V2.0) and CC(=O)N[C@@H](Cc1ccc(OP(=O)(O)O)cc1)C(=O)N[C@@H](CCCCN)C(=O)N1CCC[C@H]1C(=O)N[C@@H](Cc1ccccc1)C(N)=O (HELM PEPTIDE1{[ac].[O=C([C@H](Cc1ccc(OP(=O)(O)O)cc1)N[*:1])[*:2]].K.P.F.[am]}$$$$V2.0) are within 1.5-fold of each other in IC50: 5200 nM for the first, 6100 nM for the second.

CC(C)(C)[C@H](NC(=O)/C=C/c1ccc(OP(=O)(O)O)cc1)C(=O)N1CCC[C@H]1C(=O)Nc1ccccc1 and CN(C(=O)[C@@H]1CCCN1C(=O)[C@@H](NC(=O)/C=C/c1ccc(OP(=O)(O)O)cc1)C(C)(C)C)c1ccccc1 are within 1.5-fold of each other in IC50: 1250 nM for the first, 870 nM for the second.

Compared with CC(C)(C)[C@H](NC(=O)c1cc2cc(OP(=O)(O)O)ccc2[nH]1)C(=O)N1CCC[C@H]1C(=O)N(c1ccccc1)c1ccc(I)cc1, CC(C)(C)[C@H](NC(=O)/C=C/c1ccc(OP(=O)(O)O)cc1)C(=O)N1CCC[C@H]1C(=O)N(c1ccccc1)c1ccc(I)cc1 is 3.2-fold lower in IC50: 140 nM for the first, 44 nM for the second.

Compared with C/C(=C\C(=O)N[C@H](C(=O)N1CCC[C@H]1C(=O)N(C)C)C(C)(C)C)c1ccc(OP(=O)(O)O)cc1, C/C(=C\C(=O)N[C@H](C(=O)N1CCC[C@H]1C(=O)N(c1ccccc1)c1ccc(I)cc1)C(C)(C)C)c1ccc(OP(=O)(O)O)cc1 is 26-fold lower in IC50: 740 nM for the first, 28 nM for the second.

C/C(=C\C(=O)N[C@H](C(=O)N1CCCC1/C=C/c1ccccc1)C(C)(C)C)c1ccc(OP(=O)(O)O)cc1 (stereo partly drawn) and CC(=O)N[C@@H](Cc1ccc(OP(=O)(O)O)cc1)C(=O)N[C@@H](CCCCN)C(=O)N1CCC[C@H]1C(=O)N[C@@H](Cc1ccccc1)C(=O)N[C@@H](CCC(N)=O)C(N)=O (HELM PEPTIDE1{[ac].[O=C([C@H](Cc1ccc(OP(=O)(O)O)cc1)N[*:1])[*:2]].K.P.F.Q.[am]}$$$$V2.0) are within 1.5-fold of each other in IC50: 3430 nM for the first, 4200 nM for the second.

Work on CC(=O)N[C@@H](Cc1ccc(OP(=O)(O)O)cc1)C(=O)N[C@@H](CCCCN)C(=O)N1CCC[C@H]1C(=O)N[C@@H](Cc1ccccc1)C(=O)N[C@@H](CCC(N)=O)C(=O)N[C@@H](CC(=O)O)C(N)=O (HELM PEPTIDE1{[ac].[O=C([C@H](Cc1ccc(OP(=O)(O)O)cc1)N[*:1])[*:2]].K.P.F.Q.D.[am]}$$$$V2.0) yielded an IC50 of 4500 nM.
